Assay outcomes (PubChem)
Sampled rows, rich in hits. Any-hit rate of the full collection: about 0.95%.
miR-122 sensor: miR-122 Renilla sensor signal increase in Huh7, primary screen, miR-122 inhibitor project, cell-based, single point, plate reader | Huh7 miR-122 Renilla luciferase sensor, 48 h; neutral wells = 0, positive control = 100 | activation (reporter increase), % at 12.5 µM | actives 0.3% (n = 340,000) | AID 602342, 2012;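 active = mean replicate activation score at least 90 and every replicate individually at or above 90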;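 also: higher luciferase means less miR-122 activity so hits act as miR-122 inhibitors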
CAL PDZ FP-1: CAL PDZ peptide-binding inhibitors, primary screen, biochemical, fluorescence polarization, Cer-tagged CAL PDZ, HTS; purified CAL PDZ, TMR-peptide fluorescence polarization, 1 h; AID 504414, 2011; inhibition, % at 20 µM; Golgi-associated PDZ and coiled-coil motif-containing protein (Homo sapiens), Q9HD26; actives 0.02% (n = 330,000);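 active = highest replicate inhibition of at least 40%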
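Control set: unlabelled peptide and DMSO controls / Material: purified CerCALP PDZ construct / Timing: 1 h incubation at room temperature before polarization reading / Doses: 20 µM, one dose / Detection: fluorescence polarization (mP)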
PvdQ acylase: P. aeruginosa PvdQ acylase inhibitors, primary screen, biochemical, fluorescence, plate reader and imaging, single point | PvdQ acylase [Pseudomonas aeruginosa LESB58] | purified PvdQ acylase | inhibition, % at 10 µM | actives 0.063% (n = 340,000) | AID 488965, 2010; in the data active = inhibition above about 30%, passing the limit was not always enough
CAL PDZ FP-2: untagged CAL PDZ binding inhibitors, primary screen, biochemical, fluorescence polarization, HTS; purified CAL PDZ, TMR-peptide fluorescence polarization, 1 h; actives 0.92% (n = 300,000); inhibition, % at 24.9 µM; Golgi-associated PDZ and coiled-coil motif-containing protein (Homo sapiens), Q9HD26;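 active = mean inhibition of at least 30% with at least half of replicates also reaching 30%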
Each line names hits and unclear results; the compound was inactive in the other large screens; [ ] = dose if it differs, or a comment.

COc1ccc(Nc2nc3ccccc3nc2NS(=O)(=O)c2cccs2)cc1	CAL PDZ FP-2 48
Cn1nc(C(=O)Oc2cc(=O)n(C)c3ccccc23)c2ccccc2c1=O	CAL PDZ FP-2 36 (no result: miR-122 sensor)
CCC(=O)N(C)C[C@@H]1Oc2cc(C3=CCCC3)ccc2S(=O)(=O)N([C@@H](C)CO)C[C@H]1C	none (no result: CAL PDZ FP-1, PvdQ acylase, CAL PDZ FP-2)
Cc1cc(NC(=O)CCN2C(=O)C3C4CCC(C4)C3C2=O)cc(C)c1Br (stereo not given)	none
O=C(Nc1ccccc1F)N1C[C@@H]2[C@H](c3ccccc31)[C@H](CO)N2C(=O)c1ccccc1F	none (no result: CAL PDZ FP-1, PvdQ acylase, CAL PDZ FP-2)
O=C(NCc1ccccc1)c1ncn[nH]1	CAL PDZ FP-2 112
CC(=O)c1cccc(NS(=O)(=O)c2ccc3c(c2)oc(=O)n3C)c1	miR-122 sensor 208
O=C(Nc1cccc(-n2cnnn2)c1)c1ccc(C(F)(F)F)cc1	none (no result: CAL PDZ FP-2)
COc1ccc(CN(C)C[C@H]2OCc3cnnn3CCCC(=O)N([C@H](C)CO)C[C@H]2C)cc1	none (no result: CAL PDZ FP-1, PvdQ acylase, CAL PDZ FP-2)
COc1ccc(NC(=O)Nc2nnc(C(C)(C)C)s2)cc1	CAL PDZ FP-2 47 (no result: miR-122 sensor)
C[C@@H]1CCCCO[C@@H](CN(C)CC2CCCCC2)[C@H](C)CN([C@@H](C)CO)C(=O)c2cc(NC(=O)CCCN(C)C)ccc2O1	none (no result: CAL PDZ FP-1, PvdQ acylase, CAL PDZ FP-2)
COc1cc(OC)cc(C(=O)NNC(=S)NC2CC2)c1	CAL PDZ FP-2 57 (no result: miR-122 sensor)
O=[N+]([O-])c1ccc(N2CCN(c3ccc(F)cc3)CC2)cc1	none (no result: miR-122 sensor, CAL PDZ FP-1)
Cc1ccc(CS(=O)Cc2ccc(C(=O)NCC(C)c3ccccc3)o2)cc1 (stereo not given)	CAL PDZ FP-2 82
O=C(OC1C2CCC1C1CN(CCc3ccccc3)CC12)c1ccccc1 (stereo not given)	CAL PDZ FP-2 41 (no result: miR-122 sensor)
COc1ccc(C2NCCc3cc(OC)c(OC)cc32)cc1OC (stereo not given)	CAL PDZ FP-2 59.5
Cc1cccc(NC(=O)CSc2nc(=O)n(CCCN3CCOCC3)c3c2CCCC3)c1	CAL PDZ FP-2 48
CN(CC1COCCO1)C(=O)c1cc(COc2c(F)cccc2F)on1 (stereo not given)	none
O=S1(=O)N=C2CCCN2C(c2ccc(F)cc2)N1 (stereo not given)	none
COC(=O)CCC(=O)N1CCOCCOCCN(C(=O)CCC(=O)OC)CCOCCOCC1	none
CCOC(=O)Cc1nc2ccccc2n(CC#N)c1=O	CAL PDZ FP-2 75.8
OCc1ccc(N=Nc2ccccc2)cc1	none (no result: CAL PDZ FP-2)
Cc1cc(C(=O)Nc2cccc3c2O[C@@H](CN(C)Cc2ccc(C(F)(F)F)cc2)[C@H](C)CN([C@H](C)CO)C3=O)n(C)n1	miR-122 sensor 127[16.7 µM] (no result: CAL PDZ FP-1, PvdQ acylase, CAL PDZ FP-2)
O=C(CN1C(=O)NC(c2ccc(F)cc2)C1=O)NC1CCCCC1 (stereo not given)	CAL PDZ FP-2 88 (no result: miR-122 sensor)
COc1ccc(S(=O)(=O)N2CCN(C(=O)c3ccco3)CC2)c(C)c1C	CAL PDZ FP-2 75
c1ccc(-c2cnc(CSc3nnc4ccccn34)o2)cc1	CAL PDZ FP-2 57
CC(C)(C)c1ccc(S(=O)(=O)Nc2ccc3c(c2)COC3=O)cc1	none
C[C@@H]1CN([C@H](C)CO)S(=O)(=O)c2ccc(C#Cc3cccnc3)cc2O[C@@H]1CN(C)C(=O)CN(C)C	none (no result: CAL PDZ FP-1, PvdQ acylase, CAL PDZ FP-2)
COc1cccc(C(=O)n2c(SC)nc3cc4c(cc32)OCCO4)c1	none (no result: CAL PDZ FP-2)
Cc1ccc(Nc2nc3ccccc3n3cnnc23)cc1C	none
Cc1ccc2c(C)c(C(=O)Nc3cccnc3)oc2c1C	none
CC(=O)Nc1ccc(S(=O)(=O)NC(CC(=O)NCCC2=CCCCC2)C(C)C)cc1 (stereo not given)	CAL PDZ FP-2 45
CN(C)CCCNc1ncnc2sc(-c3ccccc3)cc12	none
CCSc1ccccc1C(=O)NCCCn1ccnc1	none
Cc1ccc(N(CC(=O)NC2CCCCC2)C(=O)Cn2nnc(-c3ccc(C)o3)n2)cc1	none
CSc1ccccc1NC(=O)CN1CCN(S(=O)(=O)c2ccccc2[N+](=O)[O-])CC1	CAL PDZ FP-2 active
CC(C)(C)c1nnc(NC(=O)Nc2ccc(Cl)cc2)s1	none (no result: miR-122 sensor)
CSc1nc(-c2ccc(C)cc2)[nH]c1S(=O)(=O)c1ccccc1	miR-122 sensor 125.5, CAL PDZ FP-2 35.3 (no result: CAL PDZ FP-1)
O=C(COC(=O)c1cccc(-n2cnnn2)c1)Nc1c(Cl)cccc1C(F)(F)F	CAL PDZ FP-2 62
COCc1cc(=O)[nH]c(N2CCN(Cc3ccc4c(c3)OCO4)CC2)n1	none
COc1cc(C(=O)NC(=S)Nc2ccc(Cl)c(C(=O)O)c2)cc(OC)c1OC	CAL PDZ FP-2 40 (no result: CAL PDZ FP-1)
COc1ccc(OC)c(NC(=O)N2CCCC(C)C2)c1 (stereo not given)	none (no result: miR-122 sensor)
CC1CCC(NC(=O)c2nn(C)c3c2CSc2ccccc2-3)CC1 (stereo not given)	CAL PDZ FP-2 70
CCN(C(=O)C(C)OC(=O)C1C(C(=O)OC)=C(C)NC(C)=C1C(=O)OC)c1ccccc1 (stereo not given)	none
COc1ccc(Br)cc1CN(C)C(=O)c1ccncc1	CAL PDZ FP-2 active (no result: miR-122 sensor)
COc1ccc([N+](=O)[O-])cc1NC(=O)c1csc(C)c1	none (no result: miR-122 sensor)
COc1ccc2c(c1)OC[C@H]1[C@H]2N2C(=O)c3ccccc3NC(=O)[C@@]2(C)[C@H]1c1ccccc1	none (no result: miR-122 sensor)
O=S(=O)(Nc1ccc(Cl)cc1)c1cccc2cccnc12	miR-122 sensor 99
Cc1c(C(=O)N2CCCCC2)oc2ccc(Br)cc12	none
CCOc1ccc(NC(=O)CN2CCN(CC(=O)Nc3ccc(OC)cc3OC)CC2)cc1	none (no result: CAL PDZ FP-1)
O=C(NNS(=O)(=O)c1ccccc1)C1CC(c2cccnc2)=NO1 (stereo not given)	none (no result: miR-122 sensor)
CN(C)S(=O)(=O)c1cccc(COC(=O)c2ccc(Cl)cc2O)c1	none (no result: miR-122 sensor)
CCn1c(=O)c2cc(S(=O)(=O)NC3CCCCC3)ccc2n(CC)c1=O	miR-122 sensor 98.5
O=C(C[C@@H]1CC[C@H]2[C@@H](COC[C@H](O)CN2C(=O)c2ccccc2F)O1)NCc1ccc(F)cc1	none (no result: CAL PDZ FP-1, PvdQ acylase, CAL PDZ FP-2)
C=CCSc1nnc(-c2ccc([N+](=O)[O-])cc2)o1	none
CCCCn1c(SCC(=O)c2c(N)n(C3CC3)c(=O)[nH]c2=O)nc2cc(S(N)(=O)=O)ccc21	none (no result: miR-122 sensor)
Cc1cnc(NC(=O)CN2CCN(c3ccccn3)CC2)s1	miR-122 sensor 177
CCCNS(=O)(=O)c1ccc(OC)c(Cl)c1Cl	PvdQ acylase 39
CN1C(=O)[C@H]2[C@@H](c3ccc(F)cc3)N3C(=O)c4ccccc4NC(=O)[C@@]3(C)[C@H]2C1=O	miR-122 sensor 94.5
CC(=O)c1ccc(Nc2nc3ccccc3nc2NS(=O)(=O)c2cccs2)cc1	none
COc1cccc(/C=N/NC(=O)c2cnccn2)c1O	CAL PDZ FP-2 90.4
N/C(=N\OC(=O)c1ccco1)c1cccnc1	none (no result: miR-122 sensor)
CCCCc1cc(=O)oc2c(CN3CCCC3)c(O)c(Cl)cc12	none
